Activity calls are given as the source filed them. The calls are words filed in the database; no cut-off is given here.
Assays:
[1] = Binding affinity to GSH assessed as change in fluorescence intensity at 10 uM measured after 60 mins by fluorescence assay
How it was run: (§1)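 Selectivity panel: probe was incubated with each enzyme or biomolecule in 10 mM PBS, pH 7.4, containing 1% DMSO, for 60 min at room temperature. Fluorescence intensity was read at 532 nm with excitation at 465 nm.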

[2] = test system: Aspergillus oryzae; assay: Binding affinity to oryzae beta-galactosidase assessed as change in fluorescence intensity at 10 uM measured after 60 mins by fluorescence assay; how it was run: as §1
[3] = biological target: T1, Indoleamine 2,3-dioxygenase 1 (Homo sapiens, UniProt P14902); assay: Binding affinity to recombinant human IDO1 expressed in Escherichia coli BL21 (DE3) assessed as increase in fluorescence intensity at 10 uM measured after 60 mins by fluorescence assay relative to control
How it was run: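 Human IDO1 was expressed in E. coli BL21(DE3), induced with 0.4 mM IPTG at OD600 0.6 for 18 h at 18 °C, then purified on Ni column (0–250 mM imidazole gradient) and gel filtration. Probe was titrated with increasing IDO1 in 10 mM PBS, pH 7.4, 1% DMSO, for 60 min at room temperature. Fluorescence: excitation 465 nm, emission 532 nm. Detection limit was taken at signal-to-noise ratio 3.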
Target sequence in this assay (P14902 whole entry, looked up): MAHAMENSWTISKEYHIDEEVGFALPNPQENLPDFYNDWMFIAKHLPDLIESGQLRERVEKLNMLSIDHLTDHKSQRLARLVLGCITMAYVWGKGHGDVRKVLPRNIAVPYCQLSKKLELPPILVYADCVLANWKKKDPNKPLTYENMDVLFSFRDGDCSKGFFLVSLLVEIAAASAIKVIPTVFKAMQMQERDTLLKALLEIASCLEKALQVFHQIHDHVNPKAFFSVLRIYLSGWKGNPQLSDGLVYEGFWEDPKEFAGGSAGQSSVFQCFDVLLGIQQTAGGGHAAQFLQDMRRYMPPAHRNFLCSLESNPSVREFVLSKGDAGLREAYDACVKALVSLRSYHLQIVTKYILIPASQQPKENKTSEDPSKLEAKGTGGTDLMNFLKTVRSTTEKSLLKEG

[4] = biological target: Trypsin (Homo sapiens) (UniProt P07477+P07478+P35030); assay: Binding affinity to trypsin (unknown origin) assessed as change in fluorescence intensity at 10 uM measured after 60 mins by fluorescence assay; assay type: protein assay; how it was run: as §1
[5] = species: Bos taurus; assay: Binding affinity to bovine hemoglobin assessed as change in fluorescence intensity at 10 uM measured after 60 mins by fluorescence assay; how it was run: as §1
[6] = species: Homo sapiens; assay: Binding affinity to chymotrypsin (unknown origin) assessed as change in fluorescence intensity at 10 uM measured after 60 mins by fluorescence assay; how it was run: as §1
[7] = biological target: Albumin (Homo sapiens, UniProt P02768); assay: Binding affinity to human serum albumin assessed as change in fluorescence intensity at 10 uM measured after 60 mins by fluorescence assay; assay type: ADME; conditions: isolated protein, 1 h; how it was run: as §1
[8] = biological target: Albumin (Bos taurus, UniProt P02769); assay: Binding affinity to bovine serum albumin assessed as change in fluorescence intensity at 10 uM measured after 60 mins by fluorescence assay; assay type: ADME; conditions: cattle, isolated protein, 1 h; how it was run: as §1
[9] = test system: Escherichia coli; assay: Binding affinity to Escherichia coli beta-galactosidase assessed as change in fluorescence intensity at 10 uM measured after 60 mins by fluorescence assay; how it was run: as §1
[10] = biological target: T1, Indoleamine 2,3-dioxygenase 1; assay: Inhibition of recombinant human IDO1 expressed in Escherichia coli BL21 (DE3) using tryptophan as substrate
Target sequence in this assay (P14902 whole entry): as the sequence (P14902 whole entry, looked up) above

[11] = test system: CT26; assay: Cytotoxicity against mouse CT26 cells assessed as reduction in cell viability measured after 72 hrs by CCK8 assay; assay type: cell-based; conditions: CT26, 72 h
How it was run: (§2)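 Log-phase HeLa or CT26 cells were seeded at 6 × 10³ per well and grown 24 h at 37 °C, 5% CO₂. Cells were treated with a concentration series in triplicate for 72 h. Medium was then replaced with medium containing 10% CCK8 and incubated a further 40 min.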

[12] = test system: HeLa; assay: Cytotoxicity against human HeLa cells assessed as reduction in cell viability measured after 72 hrs by CCK8 assay; assay type: cell-based; how it was run: as §2
[13] = biological target: T1, Indoleamine 2,3-dioxygenase 1; assay: Inhibition of IDO1 in IFNgamma-stimulated human HeLa cells using tryptophan as substrate measured after 48 hrs
Target sequence in this assay (P14902 whole entry): as the sequence (P14902 whole entry, looked up) above

[14] = Drug uptake in human HeLa cells at 3.5 nM measured after 5 mins by Hoechst staining based confocal fluorescence imaging analysis; assay type: ADME, cell-based; conditions: 0.0035 µM
How it was run: (§3)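 Living HeLa cells, either unstimulated or stimulated with IFN-γ (50 ng/mL, 12 h), were stained with Hoechst for 20 min and then with probe for 5 min before confocal imaging in the green channel.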

[15] = biological target: T1, Indoleamine 2,3-dioxygenase 1; assay: Binding affinity to IDO1 in IFNgamma-stimulated human HeLa cells at 3.5 nM measured after 5 mins by Hoechst staining based confocal fluorescence imaging analysis; how it was run: as §3
Target sequence in this assay (P14902 whole entry, looked up): as above

[16] = biological target: T1, Indoleamine 2,3-dioxygenase 1; assay: Binding affinity to IDO1 in IFNgamma-stimulated human HeLa cells at 3.5 nM measured after 5 mins in presence of IDO1 inhibitor epacadostat by Hoechst staining based confocal fluorescence imaging analysis; how it was run: as §3
Target sequence in this assay (P14902 whole entry, looked up): as above

[17] = biological target: T1, Indoleamine 2,3-dioxygenase 1; assay: Binding affinity to IDO1 in IFNgamma-stimulated human HeLa cells at 5 nM measured after 5 mins by Hoechst staining based confocal fluorescence imaging analysis; how it was run: as §3
Target sequence in this assay (P14902 whole entry, looked up): as above

[18] = test system: CT26; assay: Antitumor activity against mouse CT26 cells implanted in BALB/c mouse assessed as tumor growth inhibition at 100 mg/kg, po administered daily for 12 days relative to control; assay type: functional; conditions: 288 h, time 12 day, read-out: TGI
How it was run: (§4)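 Female Balb/c mice, 4–5 weeks old, were inoculated subcutaneously in the right forelimb with 5 × 10⁵ log-phase CT26 cells in RPMI. Once tumors reached about 50 mm³, mice were randomized (n = 5 per group) and dosed orally at 100 mg/kg daily. Tumor length, width and body weight were recorded every other day, with V = ½ab². Mice were sacrificed when control tumors approached 2000 mm³. TGI = (Vcontrol − Vcompound)/Vcontrol at the last day. Data are mean ± SEM; Student's t-test.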

[19] = Drug uptake in human HeLa cells at 5 nM measured after 5 mins by Hoechst staining based confocal fluorescence imaging analysis; assay type: ADME, cell-based; conditions: 0.005 µM; how it was run: as §3
[20] = biological target: T1, Indoleamine 2,3-dioxygenase 1; assay: Binding affinity to IDO1 in IFNgamma-stimulated human HeLa cells at 5 nM measured after 5 mins in presence of IDO1 inhibitor epacadostat by Hoechst staining based confocal fluorescence imaging analysis; how it was run: as §3
Target sequence in this assay (P14902 whole entry, looked up): as above

[21] = Toxicity in BALB/c mouse implanted with mouse CT26 cells assessed as loss of body weight at 100 mg/kg, po administered daily for 12 days measured every other day during compound dosing; assay type: organism-based; conditions: in vivo, 288 h, time 12 day; how it was run: as §4

Chain of Albumin (Bos taurus, UniProt P02769) (P02769 whole entry): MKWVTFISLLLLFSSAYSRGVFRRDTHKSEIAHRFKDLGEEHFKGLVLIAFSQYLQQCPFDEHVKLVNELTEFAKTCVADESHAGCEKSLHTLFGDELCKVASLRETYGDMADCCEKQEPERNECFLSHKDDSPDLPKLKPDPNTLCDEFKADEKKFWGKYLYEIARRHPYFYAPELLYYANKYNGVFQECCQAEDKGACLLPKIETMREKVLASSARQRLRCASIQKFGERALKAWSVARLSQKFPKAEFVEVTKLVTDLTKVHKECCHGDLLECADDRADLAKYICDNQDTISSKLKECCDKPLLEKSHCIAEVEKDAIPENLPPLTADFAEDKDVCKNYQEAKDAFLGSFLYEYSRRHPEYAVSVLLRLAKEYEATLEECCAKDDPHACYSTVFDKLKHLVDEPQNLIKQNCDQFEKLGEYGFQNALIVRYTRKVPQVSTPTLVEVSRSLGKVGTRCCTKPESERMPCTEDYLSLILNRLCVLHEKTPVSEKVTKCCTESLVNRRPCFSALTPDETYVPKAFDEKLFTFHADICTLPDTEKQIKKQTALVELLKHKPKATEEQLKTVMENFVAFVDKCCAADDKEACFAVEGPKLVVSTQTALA
Chain of Albumin (Homo sapiens, UniProt P02768) (P02768 whole entry): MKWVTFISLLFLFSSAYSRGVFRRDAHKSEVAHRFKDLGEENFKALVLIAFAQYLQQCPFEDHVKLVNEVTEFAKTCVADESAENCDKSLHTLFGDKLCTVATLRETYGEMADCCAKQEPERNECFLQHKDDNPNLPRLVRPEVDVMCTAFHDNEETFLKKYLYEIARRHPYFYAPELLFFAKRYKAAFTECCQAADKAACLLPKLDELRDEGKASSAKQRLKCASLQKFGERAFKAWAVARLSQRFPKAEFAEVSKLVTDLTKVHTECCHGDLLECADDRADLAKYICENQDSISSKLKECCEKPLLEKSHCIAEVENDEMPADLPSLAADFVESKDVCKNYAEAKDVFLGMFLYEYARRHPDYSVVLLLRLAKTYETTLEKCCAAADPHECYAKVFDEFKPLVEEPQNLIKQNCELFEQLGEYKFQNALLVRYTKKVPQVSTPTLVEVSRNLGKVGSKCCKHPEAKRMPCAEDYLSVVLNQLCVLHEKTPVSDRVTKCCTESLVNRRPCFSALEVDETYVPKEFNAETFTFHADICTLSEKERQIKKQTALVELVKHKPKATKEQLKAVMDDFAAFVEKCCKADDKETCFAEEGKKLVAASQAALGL

Activity [1]	Activity [2]	Activity [3]	Activity [4]	Activity [5]	Activity [6]	Activity [7]	Activity [8]	Activity [9]	IC50 [10]	IC50 [13]	Activity [17]	SMILES	IC50 [11]	IC50 [12]	inhibition in vivo at 100 mg/kg [18]	other results
inactive	inactive	Active	inactive	inactive	inactive	Not Active	Not Active	inactive	28 nM	15 nM	–	O=[N+]([O-])c1ccc(NCCNc2nonc2/C(=N/O)Nc2ccc(F)c(Br)c2)c2nonc12	> 100 µM	> 100 µM	–	Drug uptake [14]: Not Active; Activity [15]: Active; Activity [16]: inactive
inactive	inactive	inactive	inactive	inactive	inactive	Not Active	Not Active	inactive	1320 nM	> 5000 nM	inactive	O=C(CNc1ccc([N+](=O)[O-])c2nonc12)NCCNc1nonc1/C(=N/O)Nc1ccc(F)c(Br)c1	> 100 µM	> 100 µM	–	–
–	–	–	–	–	–	–	–	–	–	–	–	NS(=O)(=O)NCCNc1nonc1/C(=N/O)Nc1ccc(F)c(Br)c1 [EPACADOSTAT]	> 100 µM	> 100 µM	49%	–
inactive	inactive	–	inactive	inactive	inactive	Not Active	Not Active	inactive	12 nM	10 nM	Active	O=C(CCNc1ccc([N+](=O)[O-])c2nonc12)NCCNc1nonc1/C(=N/O)Nc1ccc(F)c(Br)c1	> 100 µM	> 100 µM	46%	fold change (FC) [3]: 5; Drug uptake [19]: Not Active; Activity [20]: inactive; Activity [21]: Non-Toxic

Reference: ChEMBL document CHEMBL4732157, “A theranostic probe of indoleamine 2,3-dioxygenase 1 (IDO1) for small molecule cancer immunotherapy” (Eur J Med Chem, 2021)
